For one test, the system named is Leishmania donovani. The test is described as follows: Antileishmanial activity against Leishmania donovani axenic amastigotes after 3 days by tetrazolium dye based spectrophotometric analysis at pH 5.5. The test is classed as functional, organism-based. Conditions: 72 h. A digest of the protocol:
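Ld1s axenic amastigote-like L. donovani grown in potassium-based medium, pH 5.5, 37 °C; exposed to compounds for three days; tetrazolium dye added and read spectrophotometrically. IC50 (μM) averaged with standard errors, n ≥ 3.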

The next test deals with Leishmania amazonensis. In words: Antileishmanial activity against beta-lactamase transfected Leishmania amazonensis promastigotes infected in macrophages after 72 hrs by spectrophotometric analysis. The test is classed as functional, organism-based. In outline: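 Macrophages plated and adhered overnight; infected with β-lactamase-transfected L. amazonensis promastigotes (MOI 5:1) overnight; compounds added for 72 hours at 34 °C; nitrocefin in lysis buffer added for 3 to 5 hours further; absorbance read at 490 nm. IC50 (μM) averaged with standard errors, n ≥ 3.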

What is called IC50 is the concentration that gives 50% inhibition. As for `CC(C)CCOc1cc(NC(=N)c2ncccn2)ccc1-c1ccc(-c2ccc(NC(=N)c3ncccn3)cc2OCCC(C)C)o1`, the half-maximal inhibitory concentration (IC50) in the test on Leishmania donovani came to 7.9 µM; in the test on Leishmania amazonensis, 0.32 µM.

For the origin of these results see ChEMBL document CHEMBL1811805, “Molecular factors governing inhibition of arylimidamides against Leishmania: conservative computational modeling to improve chemotherapies” (Bioorg Med Chem, 2011).
